# Screens (PubChem)
# In the library only some 8.7% were active in any assay of this set; here they are far more common.
# tolC growth inh – growth inhibitors of E. coli tolC mutant, primary screen, strain BW25113 ΔtolC::kan, 384-well; AID 573, 2007; growth inhibition, % at 10 µM (by protocol); 65,000 compounds, 2.2% hits; OD615;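 active means growth inhibition at or above a cutoff equal to the mean over every tested compound plus 3 SD, cut at about 60% in these data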;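 further: growth measured after 20 h incubation at 37 °C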
#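 Test system – E. coli BW25113 ΔtolC::kan, tolC deletion mutant strain · Detection – OD at 615 nm · Buffer or medium – LB with kanamycin 50 µg/mL · Times – 20 h compound exposure of bacteria at 37 °C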
# E coli WT exp – growth inhibitors of wild-type E. coli, primary screen, strain BW25113, expanded library, OD600 | OD600 absorbance | AID 710, 2007 | 98,000 compounds, 0.15% hits | growth inhibition, % at 100 µM;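 active means growth inhibition above about 50% at one test dose, limit read from the data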;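 further: growth measured after 20 h incubation at 37 °C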
# Cav3 T inh – Cav3.2 calcium influx blockers – cell-based, Fluo-4 calcium fluorescence, FDSS, MLSMR library, primary screen; Voltage-dependent T-type calcium channel subunit alpha-1H (Homo sapiens), O95180; Cav3.2-expressing cells; hits give low values; B-score at 10 µM; 100,000 compounds, 4% hits; AID 449739, 2010;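 active means single-dose well whose peak fluorescence ratio is a statistical outlier from its plate by either plate-standardised score or position-corrected B-score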
# PostGolgi yeast – phenotypic screen on post-Golgi transport, primary screen; post-Golgi transport phenotypic cell assay; inhibition, % at 10 µM; 98,000 compounds, 0.9% hits; AID 739, 2007;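 further: yeast cells grown in 1536-well plates; yeast grown about 18 h at 30C before absorbance read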
# PTK2B oligo ant – antagonists of Pyk2 self-association, primary screen, Q293 cells, FERM NanoBiT luminescence, HTS; Protein-tyrosine kinase 2-beta (Homo sapiens), Q14289; hits give low values; z-score (the deposit names both 25 µM and 10 µM); 99,000 compounds, 0.83% hits;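 active means Z-score of -3 or lower, scaled per plate to the spread of control and sample wells; inactive means z-score above -3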;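 further: negative z-score means lost luminescence so less FERM oligomerization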
# Target sequence (Q14289 whole entry, looked up): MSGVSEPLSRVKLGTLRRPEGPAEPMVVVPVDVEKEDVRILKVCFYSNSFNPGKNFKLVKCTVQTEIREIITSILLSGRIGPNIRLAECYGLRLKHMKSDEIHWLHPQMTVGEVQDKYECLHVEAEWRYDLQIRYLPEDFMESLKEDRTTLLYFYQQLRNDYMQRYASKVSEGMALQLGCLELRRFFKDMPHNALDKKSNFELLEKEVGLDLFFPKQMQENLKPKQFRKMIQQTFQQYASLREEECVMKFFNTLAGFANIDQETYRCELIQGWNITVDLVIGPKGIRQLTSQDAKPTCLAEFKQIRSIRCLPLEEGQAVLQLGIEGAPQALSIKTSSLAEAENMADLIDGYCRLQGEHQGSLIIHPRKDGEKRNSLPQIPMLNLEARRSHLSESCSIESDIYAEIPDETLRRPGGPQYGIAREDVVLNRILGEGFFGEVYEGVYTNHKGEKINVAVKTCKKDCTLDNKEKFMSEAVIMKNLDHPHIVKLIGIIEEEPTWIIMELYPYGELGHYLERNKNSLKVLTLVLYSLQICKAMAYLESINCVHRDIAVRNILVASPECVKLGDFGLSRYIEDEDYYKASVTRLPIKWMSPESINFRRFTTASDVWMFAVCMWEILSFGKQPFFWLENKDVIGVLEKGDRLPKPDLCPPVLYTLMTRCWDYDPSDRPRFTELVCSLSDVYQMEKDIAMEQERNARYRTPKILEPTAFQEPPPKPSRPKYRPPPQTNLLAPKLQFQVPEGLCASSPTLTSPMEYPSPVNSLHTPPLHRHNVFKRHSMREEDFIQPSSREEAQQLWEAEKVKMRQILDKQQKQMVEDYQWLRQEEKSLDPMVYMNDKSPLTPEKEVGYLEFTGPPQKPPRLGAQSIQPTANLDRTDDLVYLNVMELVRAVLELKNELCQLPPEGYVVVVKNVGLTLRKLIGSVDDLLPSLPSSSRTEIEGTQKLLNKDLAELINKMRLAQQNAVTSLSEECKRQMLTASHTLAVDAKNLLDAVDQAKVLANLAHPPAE
# PostGolgi ctrl – growth inhibition of yeast control strain, primary screen, counter-screen for post-Golgi transport modulator project | 98,000 compounds, 5% hits | inhibition, % at 10 µM | efflux-deficient yeast background strain, growth absorbance A615, 16 h
# An asterisk follows results filed as active; . = no result shown. Unless noted, no stated cut-off is given here; in the data, active means inhibition above about 30%; inactive means the rest.
SMILES,tolC growth inh,E coli WT exp,Cav3 T inh,PostGolgi yeast,PTK2B oligo ant,PostGolgi ctrl
N/N=c1\sc2ccccc2n1-c1ccccc1,.,0,-1.4,-24,0.41,30*
CC(=O)c1cccc(NC(=O)C2CCN(S(=O)(=O)c3ccccc3)CC2)c1,.,3,0.89,-4,0.51,34*
COc1ccc(-c2c(C)nn(-c3ccccc3)c2N)cc1,.,5,0.46,1,-1,38*
Cc1cc(C)n(C(=O)CN2C(=O)COc3ccccc32)n1,-12,-1,-1.5,-4,-0.49,10
O=C1C=C(c2ccccc2)C(O)(c2ccccc2)C1 (configuration not stated),-1,14,0.69,1,-0.19,10
Cc1ccc(-c2[nH]nc(N)c2N=Nc2cccc(Cl)c2C)cc1,.,-16,0.6,15,-1.8,45*
O=C1COc2ccc(C(=O)c3ccccc3C(=O)NCc3ccccc3)cc2N1,.,9,-7.2*,-3,-1.5,8
CCOC(=O)c1cc(-c2ccc(OC)cc2F)nc2c1c(C)nn2CCC#N,.,-22,-1.8,-3,-0.84,45*
CC1(C)C(C=C(Cl)Cl)C1C(=O)N1CCN(c2ccccc2)CC1 (configuration not stated),44,-12,-4.9*,3,-0.17,70*
O=C(NN1CCCCC1)c1ccccc1,.,.,.,.,0.26,.
CCCCCCSC1=C(C#N)C(c2ccc(O)cc2)CC(=O)N1 (configuration not stated),28,-4,-3.1,3,-3.3*,21
O=c1c2ccccc2sn1-c1ccccc1,.,100*,0.71,5,-0.12,16
COC(=O)c1ccc(C(=O)OC)c(NC(=O)CSCc2ccc(Cl)cc2)c1,.,-4,-0.41,-6,-0.78,11
CC1CC(C)CN(c2ccc(-n3cnnn3)cc2[N+](=O)[O-])C1 (configuration not stated),.,-7,-0.047,6,-0.44,17
COc1ccc(NC(=O)CSc2nncn2C)c([N+](=O)[O-])c1,.,6,0.95,0,-0.15,11
Cc1nc(SCC(=O)c2c[nH]c3ccccc23)n[nH]1,-5,10,-0.19,-4,-0.47,32*
CC1(C)CC(=O)c2c(nc(SCC(=O)Nc3nsc(-c4ccccc4)n3)c(C#N)c2-c2ccccc2)C1,.,-14,-2.4*,1,-1.7,1
CCN(CC)S(=O)(=O)c1ccc(NC2CCCc3ccccc32)nc1 (configuration not stated),16,-10,-0.084,4,-2,48*
COc1ccc2[nH]c3c(=O)n(CCCCC(=O)NCCN4CCCC4)c(=S)[nH]c3c2c1,61*,2,0.03,5,-0.01,7
COc1cc(SC)ccc1C(=O)NCc1ccc(C)cc1,.,9,-1.8,44*,-1.6,24
COc1ccc(C2CC(c3ccc(Br)cc3)Nc3nc(N)nn32)cc1 (configuration not stated),39,4,-0.67,2,-0.77,5
O=C(Cc1ccccc1)Nc1cccc(N2CCCC2)c1,-8,-9,-0.12,-2,0.39,1
Cc1ccc(C)c(S(=O)(=O)NCc2ccc(C(=O)N3CCCCC3C)cc2)c1 (configuration not stated),.,5,-1.5,-10,-0.49,8
COc1ccc(C(=O)Nc2c(N)nc(SCC(=O)N3CCCCCC3)[nH]c2=O)cc1OC,-8,3,0.56,-9,.,10
c1nc(NCCN2CCOCC2)c2c3c(sc2n1)CCCCC3,-11,4,1.4,-11,-0.2,14
SMILES,tolC growth inh,E coli WT exp,Cav3 T inh,PostGolgi yeast,PTK2B oligo ant,PostGolgi ctrl
c1csc(CNCCCN2CCOCC2)c1,.,-5,-0.59,-3,0.25,31*
COc1ccccc1NC(=O)c1nnn(Cc2ccccc2)c1NC(=O)C(F)(F)F,.,-4,-7.7*,-8,-1.2,7
COc1ccc(C(=O)CSc2nnc(COc3ccc(C#N)cc3)n2-c2ccccc2)cc1,3,-4,-0.0068,-17,1,14
CCOC(=O)C1=C(C)NC(=O)C(C(N)=O)C1c1ccccc1 (configuration not stated),-13,1,-0.0067,2,0.72,33*
CCc1ccc(N(CC)C(=O)c2ccc3c(Cl)c4c(nc3c2)CCC4)cc1,.,.,-3.2*,.,.,.
CCOC(=O)c1c(C=O)c(C)n(Cc2ccccc2)c1C,.,-1,-1.2,0,-1.9,10
COn1c2c(c3c4nonc4ccc31)CCCC2,.,-4,-2.4,15,0.23,-2
c1ccc2c(c1)ncn2CCN1CCCCC1,.,.,0.3,.,-0.05,.
COc1ccc(C)cc1NC(=O)Nn1cnnc1,.,-1,-0.026,3,0.53,7
Nc1nc(N)nc(-c2ccc(Oc3ccccc3)cc2)n1,.,-9,-0.027,11,-0.39,22
COc1cccc(-c2nc(NC(C)C)c3ccccc3n2)c1O,24,-13,.,-5,-1.8,75*
CCN(CC)C(=O)CSc1nc2ccc(NC(=O)CSc3nccn3C)cc2s1,17,0,0.4,-5,-0.84,-5
CCOc1ccc(OC(=O)NC(c2ccccc2)C(Cl)(Cl)Cl)cc1 (configuration not stated),.,-2,-3.5*,-7,-0.23,1
CCOC(=O)N1CCN(C(=O)CN(C2CCCCC2)S(=O)(=O)c2ccc(Cl)cc2)CC1,.,1,-1.1,2,1.1,8
O=C(c1cc(-c2ccco2)nn1-c1cccc(Cl)c1)N1CCCCC1,12,-12,-5.9*,-2,-0.29,9
Cc1cc(C(=O)Cn2nnc3ccccc3c2=O)c(C)n1-c1ccccc1F,.,-15,-7*,-1,-1.1,12
COc1ccc(NC2SC(=O)N(CC(=O)O)C2=O)cc1 (configuration not stated),-17,-4,-0.85,9,-0.13,37*
Cc1csc(NC(=O)CSc2ncnc3c2cnn3-c2ccccc2Cl)n1,61*,2,-5.5*,1,-1.8,32*
CN(C)S(=O)(=O)N1CCN(C(=O)c2cccs2)CC1,.,-6,.,-2,-0.2,8
